Experiment: Inhibition of human FTase
How it was run: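 Human FTase (50 ng purified enzyme) with His6-K-Ras4B (1 µM) and [3H]farnesyl diphosphate (500 nM) in 50 mM Tris-HCl pH 7.7, 5 mM MgCl2, 5 µM ZnCl2, 2 mM DTT, 0.2% octyl-glucoside. Incubated 30 min at room temperature, stopped with SDS. Protein precipitated with cold trichloroacetic acid and filter-collected, then 3H counted. Percent inhibition calculated against DMSO vehicle control.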

IC50	Structure (SMILES)
> 500 nM	CCc1ccccc1[C@@H]1CCN(Cc2cccnc2)[C@@H](c2ccccc2)[C@H]1C(=O)O (racemic)
95 nM	CCc1ccccc1[C@@H]1CCN(Cc2cccnc2)[C@@H](c2ccccc2)[C@H]1C(=O)OC (racemic)
> 500 nM	O=[N+]([O-])[C@@H]1[C@@H](c2ccc(O)c(I)c2)N(Cc2cccnc2)CC[C@H]1c1ccccc1Br (racemic)
3.7 nM	O=[N+]([O-])[C@@H]1[C@@H](c2ccc(O)c(O)c2)N(Cc2cccnc2)CC[C@H]1c1ccccc1Br (racemic)
180 nM	COc1cc([C@@H]2[C@@H]([N+](=O)[O-])[C@H](c3ccccc3Br)CCN2Cc2cccnc2)ccc1O (racemic)
46 nM	CCc1ccccc1[C@@H]1CCN(Cc2cccnc2)[C@H](c2ccc(O)c(N)c2)[C@H]1[N+](=O)[O-] (racemic)
5.9 nM	CCS(=O)(=O)Nc1cc([C@H]2[C@H]([N+](=O)[O-])[C@@H](c3ccccc3Br)CCN2Cc2cccnc2)ccc1O (racemic)
3 nM	NS(=O)(=O)Nc1cc([C@H]2[C@H]([N+](=O)[O-])[C@@H](c3ccccc3Br)CCN2Cc2cccnc2)ccc1O (racemic)
270 nM	Cc1ccc(S(=O)(=O)Nc2cc([C@H]3[C@H]([N+](=O)[O-])[C@@H](c4ccccc4Br)CCN3Cc3cccnc3)ccc2O)cc1 (racemic)
> 500 nM	COc1ccc([C@@H]2[C@@H]([N+](=O)[O-])[C@H](c3ccccc3Br)CCN2Cc2cccnc2)cc1 (racemic)
16 nM	O=[N+]([O-])[C@@H]1[C@@H](c2ccccc2)N(Cc2cccnc2)CC[C@H]1c1ccccc1Br (racemic)
25 nM	O=[N+]([O-])[C@H]1[C@H](c2ccccc2Br)CCN(Cc2cccnc2)[C@H]1c1ccccn1 (racemic)
4.3 nM	CS(=O)(=O)Nc1cc([C@H]2[C@H]([N+](=O)[O-])[C@@H](c3ccccc3Br)CCN2Cc2cccnc2)ccc1O (racemic)
13 nM	Nc1cc([C@@H]2[C@@H]([N+](=O)[O-])[C@H](c3ccccc3Br)CCN2Cc2cccnc2)ccc1O (racemic)
98 nM	CC(C)Nc1cc([C@@H]2[C@@H]([N+](=O)[O-])[C@H](c3ccccc3Br)CCN2Cc2cccnc2)ccc1O (racemic)
23 nM	CCc1ccccc1[C@@H]1CCN(Cc2cccnc2)[C@H](c2ccc(O)c(NCc3ccccn3)c2)[C@H]1[N+](=O)[O-] (racemic)
24 nM	CCc1ccccc1[C@@H]1CCN(Cc2cccnc2)[C@H](c2ccc(O)c(NCc3cccnc3)c2)[C@H]1[N+](=O)[O-] (racemic)
> 500 nM	O=[N+]([O-])c1cc([C@@H]2[C@@H]([N+](=O)[O-])[C@H](c3ccccc3Br)CCN2Cc2cccnc2)ccc1O (racemic)
> 500 nM	O=[N+]([O-])[C@@H]1[C@@H](c2ccc3[nH]cnc3c2)N(Cc2cccnc2)CC[C@H]1c1ccccc1Br (racemic)
> 500 nM	CCc1ccccc1[C@@H]1CCN(Cc2cccnc2)[C@@H](c2ccccc2)[C@H]1CO (racemic)
> 500 nM	C=CCOC(=O)[C@H]1[C@H](c2ccccc2CC)CCN(Cc2cccnc2)[C@H]1c1ccccc1 (racemic)
> 500 nM	O=[N+]([O-])[C@@H]1[C@@H](c2ccccc2)N(Cc2cnc[nH]2)CC[C@H]1c1ccccc1Br (racemic)

Second part, the compound before the results:

Structure (SMILES)	IC50
Cn1cnc(CN2CC[C@@H](c3ccccc3Br)[C@H]([N+](=O)[O-])[C@H]2c2ccccc2)c1 (racemic)	> 500 nM
Cn1cncc1CN1CC[C@@H](c2ccccc2Br)[C@H]([N+](=O)[O-])[C@H]1c1ccccc1 (racemic)	17 nM
CCc1ccccc1[C@@H]1CCN(Cc2cccnc2)[C@@H](c2ccccc2)[C@H]1C(C)=O (racemic)	42 nM
CCNc1cc([C@@H]2[C@@H]([N+](=O)[O-])[C@H](c3ccccc3Br)CCN2Cc2cccnc2)ccc1O (racemic)	50 nM
CC(=O)Nc1cc([C@H]2[C@H]([N+](=O)[O-])[C@@H](c3ccccc3Br)CCN2Cc2cccnc2)ccc1O (racemic)	27 nM
COC(=O)Nc1cc([C@H]2[C@H]([N+](=O)[O-])[C@@H](c3ccccc3Br)CCN2Cc2cccnc2)ccc1O (racemic)	14 nM
CCc1ccccc1[C@H]1CCN(Cc2cccnc2)[C@@H](c2ccc(O)c(NS(C)(=O)=O)c2)[C@@H]1[N+](=O)[O-] (racemic)	4.6 nM
CCc1ccccc1[C@H]1CCN(Cc2cccnc2)[C@@H](c2ccc(O)c(NS(N)(=O)=O)c2)[C@@H]1[N+](=O)[O-] (racemic)	4.5 nM
O=[N+]([O-])[C@@H]1[C@@H](c2ccsc2)N(Cc2cccnc2)CC[C@H]1c1ccccc1Br (racemic)	36 nM
CCc1ccccc1[C@@H]1CCN(Cc2cccnc2)[C@H](c2ccc(O)c(NCc3ccncc3)c2)[C@H]1[N+](=O)[O-] (racemic)	12 nM
O=[N+]([O-])[C@@H]1[C@@H](c2cccnc2)N(Cc2cccnc2)CC[C@H]1c1ccccc1Br (racemic)	> 500 nM
NC(=O)Nc1cc([C@H]2[C@H]([N+](=O)[O-])[C@@H](c3ccccc3Br)CCN2Cc2cccnc2)ccc1O (racemic)	15 nM
CCc1ccccc1[C@H]1CCN(Cc2cccnc2)[C@@H](c2ccc(O)c(NC(N)=O)c2)[C@@H]1[N+](=O)[O-] (racemic)	6.2 nM
CCc1ccccc1[C@@H]1CCN(Cc2cccnc2)[C@H](c2ccc(O)c(NCc3ccccc3)c2)[C@H]1[N+](=O)[O-] (racemic)	121 nM
O=[N+]([O-])[C@@H]1[C@@H](c2ccc(O)cc2)N(Cc2cccnc2)CC[C@H]1c1ccccc1Br (racemic)	5.4 nM
CCc1ccccc1[C@@H]1CCN(Cc2cccnc2)[C@@H](c2ccccc2)[C@H]1C(=O)NC (racemic)	> 500 nM
N#Cc1ccc(Cn2cncc2CN2CC[C@@H](c3ccccc3Br)[C@H]([N+](=O)[O-])[C@H]2c2ccccc2)cc1 (racemic)	44 nM

Experiment: Metabolic stability in mouse liver microsomes
Format: ADME, Microsome
How it was run: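 Compound at 0.0010 mg/mL final was preincubated 5.0 min at 37 °C with mouse liver microsomes (1.0 mg/mL final, 100 mmol/L potassium phosphate, pH 7.4). Reaction was started with NADPH-generating system, NADPH system plus UDPGA (100 mmol/L), or UDPGA alone, then run 30 min at 37 °C. Quenched with acetonitrile internal standard and read by HPLC. Residual ratio is the 30-min concentration divided by the initial concentration.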

Stability	Structure (SMILES)
Stable	CCc1ccccc1[C@H]1CCN(Cc2cccnc2)[C@@H](c2ccc(O)c(NS(N)(=O)=O)c2)[C@@H]1[N+](=O)[O-] (racemic)

Source: ChEMBL document CHEMBL1146313, “Design and synthesis of piperidine farnesyltransferase inhibitors with reduced glucuronidation potential” (Bioorg Med Chem, 2007)
